Data set [1] deals with MCF7. In words: Cytotoxicity against human MCF7 cells expressing wild type p53 and ras mutant […]. The class given is functional, cell-based.
In data set [2] the test system is MDA-MB-231. Description: Cytotoxicity against human MDA-MB-231 cells expressing high level of p53 […]. The class given is functional, cell-based.
Data set [3] in a line: Cell cycle arrest in human MCF10A cells assessed as accumulation at G0/G1 phase after 48 hrs using propidium iodide staining by flow cytometry (reference value: 65.70 +/- 1.14 %). Type of data set: ADME, cell-based. To be noted: mcf-10a. On the technique in general: Flow cytometry measures light scatter and fluorescence of single cells or particles in a stream.
A short description of data set [4]: Cell cycle arrest in human MCF10A cells assessed as accumulation at G2/M phase after 48 hrs using propidium iodide staining by flow cytometry (reference value: 12.55 +/- 0.68 %). Type of data set: ADME, cell-based. The settings on record: mcf-10a.
Data set [5] is described as follows: Cell cycle arrest in human MCF10A cells assessed as accumulation at S phase after 48 hrs using propidium iodide staining by flow cytometry (reference value: 21.78 +/- 0.46 %). The class given is ADME, cell-based. The settings on record: mcf-10a.
Data set [6] has as its system MCF7. In words: Cell cycle arrest in human MCF7 cells assessed as accumulation at G0/G1 phase after 48 hrs using propidium iodide staining by flow cytometry (reference value: 89.88 +/- 1.73 %). Type of data set: functional.
Data set [7] deals with MCF7. Description: Cell cycle arrest in human MCF7 cells assessed as accumulation at G2/M phase after 48 hrs using propidium iodide staining by flow cytometry (reference value: 1.57 +/- 2.12 %). The class given is functional.
Data set [8] deals with MCF7. Description: Cell cycle arrest in human MCF7 cells assessed as accumulation at S phase after 48 hrs using propidium iodide staining by flow cytometry (reference value: 8.55 +/- 0.40 %). The class given is functional.
Data set [9] relates to MDA-MB-231. In words: Cell cycle arrest in human MDA-MB-231 cells assessed as accumulation at G0/G1 phase after 48 hrs using propidium iodide staining by flow cytometry (reference value: 42.06 +/- 0.01 %). The class given is functional.
In data set [10] the test system is MDA-MB-231. In words: Cell cycle arrest in human MDA-MB-231 cells assessed as accumulation at G2/M phase after 48 hrs using propidium iodide staining by flow cytometry (reference value: 31.59 +/- 0.03 %). Type of data set: functional.
The subject of data set [11] is MDA-MB-231. Description: Cell cycle arrest in human MDA-MB-231 cells assessed as accumulation at S phase after 48 hrs using propidium iodide staining by flow cytometry (reference value: 26.35 +/- 0.03 %). Type of data set: functional.
For data set [12], the system named is MCF7. Description: Induction of apoptosis in human MCF7 cells assessed as cell viability at IC50 concentration after 24 hrs using V-FITC and propidium iodide staining by flow cytometry (reference value: 90.42 +/- 0.63 %). Type of data set: functional.
Data set [13] concerns MCF7. In words: Induction of apoptosis in human MCF7 cells assessed as necrotic cells at IC50 concentration after 24 hrs using V-FITC and propidium iodide staining by flow cytometry (reference value: 9.55 +/- 0.21 %). Type of data set: functional.
The test system of data set [14] is MCF7. In words: Induction of apoptosis in human MCF7 cells assessed as early apoptotic cells at IC50 concentration after 24 hrs using V-FITC and propidium iodide staining by flow cytometry relative to control. Type of data set: functional.
Data set [15] has as its system MCF7. In words: Induction of apoptosis in human MCF7 cells assessed as late apoptotic cells at IC50 concentration after 24 hrs using V-FITC and propidium iodide staining by flow cytometry (reference value: 0.03 +/- 0.01 %). The class given is functional.
The test system of data set [16] is MCF7. Description: Induction of apoptosis in human MCF7 cells assessed as necrotic cells at IC50 concentration after 48 hrs using V-FITC and propidium iodide staining by flow cytometry (reference value: 12.61 +/- 7.50 %). Type of data set: functional.
For data set [17], the system named is MCF7. Description: Induction of apoptosis in human MCF7 cells assessed as early apoptotic cells at IC50 concentration after 48 hrs using V-FITC and propidium iodide staining by flow cytometry relative to control. Type of data set: functional.
The test system of data set [18] is MCF7. In words: Induction of apoptosis in human MCF7 cells assessed as late apoptotic cells at IC50 concentration after 24 hrs using V-FITC and propidium iodide staining by flow cytometry (reference value: 1.11 +/- 0.24 %). Type of data set: functional.
For data set [19], the system named is MCF7. Description: Induction of apoptosis in human MCF7 cells assessed as viable cells at IC50 concentration after 48 hrs using V-FITC and propidium iodide staining by flow cytometry (reference value: 86.26 +/- 7.25 %).
A short description of data set [20]: Cytotoxicity against human MCF10A cells […] by SRB assay. The class given is cell-based. To be noted: MCF-10A.
A short description of data set [21]: Therapeutic index, ratio of IC50 for human MCF10A cells to IC50 for human MCF7 cells expressing wild type p53 and ras mutant. The settings on record: MCF10A cells versus MCF7 cells (wild type p53, ras mutant), read-out: Ratio IC50. Type of data set: cell-based. The method, boiled down:
(§1)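 Ratio of IC50 in non-tumour MCF-10A to IC50 in the tumour line, both from the SRB growth assay described for cytotoxicity.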

Data set [22] can be described thus: Therapeutic index, ratio of IC50 for human MCF10A cells to IC50 for human MDA-MB-231 cells expressing high level of p53. To be noted: MCF10A cells versus MDA-MB-231 cells (high level of p53), read-out: Ratio IC50. The class given is cell-based. Summed up: as §1
Data set [23] deals with Mus musculus. In words: Acute toxicity in BALB/c mouse assessed as mortality up to 200 mg/kg, ip after 2 weeks. The class given is organism-based. Set-up: dose 200 mg/kg, route intraperitoneal. To be noted: in vivo, 336 h. The method, boiled down: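 Six-week-old female BALB/c mice (about 20 g) were given a single i.p. bolus at 50, 75, 100, 150 and 200 mg/kg (n = 25), dissolved in 0.25 mL of 0.9% NaCl/DMSO. Vehicle controls received saline or DMSO alone. Mice were weighed and scored twice weekly for 2 weeks for systemic toxicity (listlessness, weight loss) and local toxicity (alopecia, skin reaction, leg motility).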

Data set [24] relates to Mus musculus. In words: Acute toxicity in BALB/c mouse assessed as mortality up to 50 mg/kg, po after 2 weeks. The class given is organism-based. Also on record: dose 50 mg/kg, route oral. To be noted: in vivo, 336 h. Summed up:
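Female BALB/c mice, six weeks old (about 20 g), were dosed once by gavage at 0.05, 0.5, 5 and 50 mg/kg (n = 25) in 0.25 mL of 0.9% NaCl/DMSO. Controls received saline or DMSO alone. Body weight and signs of systemic toxicity (listlessness, weight loss) and local toxicity (alopecia, skin reaction, leg motility) were checked twice weekly over 2 weeks.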

Turning to `O=[N+]([O-])c1ccc(S(=O)(=O)N2C[C@H](n3cnc4c(Cl)nc(Cl)nc43)OCc3ccccc32)cc1`, the IC50 – broadly, the midpoint of a concentration-inhibition curve – in the data set with MCF7 [1] came out at 190 nM; in the data set with MDA-MB-231 [2], 110 nM. In addition, the Activity in [3] is given as 65.33%; in data set [4], 12.68%; in [5] it was 22%; in the data set with MCF7 [6], 87.22%; in the data set with MCF7 [7], 1.22%; in the data set on MCF7 [8], 11.06%. Also, the Activity in the data set on MDA-MB-231 [9] was determined as 50.78%; in the data set on MDA-MB-231 [10], 46.24%; in the data set with MDA-MB-231 [11] it was 2.98%; in the data set with MCF7 [12] it was 88.56%; in the data set on MCF7 [13], 10.23%; with MCF7 [14], 0.68%. Besides, the Activity in the data set with MCF7 [15] is on record as 0.51%; with MCF7 [16], 2.94%; in the data set on MCF7 [17] it was 41.99%; with MCF7 [18], 10.51%. In the data set with MCF7 [19], the viability – broadly, a per cent measure of how many cells are alive, often set against a control – is 44.55%.

Take `O=[N+]([O-])c1ccc(S(=O)(=O)N2C[C@@H](n3cnc4c(Cl)nc(Cl)nc43)OCc3ccccc32)cc1`: the IC50 amounted to 100 nM with MCF7 [1] and 110 nM in the data set on MDA-MB-231 [2]. For the same compound, the Activity in data set [3] is on record as 64.22%; in data set [4], 10.76%; in data set [5], 25.02%; in the data set with MCF7 [6], 89.02%; in the data set with MCF7 [7], 3.1%; in the data set with MCF7 [8], 7.88%. Moreover, the Activity with MDA-MB-231 [9] was 39.97%; in the data set with MDA-MB-231 [10], 30.67%; in the data set with MDA-MB-231 [11], 29.37%; in the data set with MCF7 [12], 89.36%; in the data set on MCF7 [13], 10.37%; with MCF7 [14], 0.1%. Besides, the Activity in the data set with MCF7 [15] is recorded as 0.34%; in the data set on MCF7 [16], 1.84%; with MCF7 [17], 28.82%; in the data set on MCF7 [18], 5.35%. In the data set on MCF7 [19], the viability turned out to be 63.98%.

With `O=[N+]([O-])c1ccc(S(=O)(=O)N2CC(n3cnc4c(Cl)nc(Cl)nc43)OCc3ccccc32)cc1` (racemic), the half-maximal inhibitory concentration (IC50) was 355 nM in the data set on MCF7 [1], 166 nM in the data set with MDA-MB-231 [2] and 1820 nM in data set [20]. In addition, the selectivity ratio in data set [21] is 5.14; in data set [22] it was 11. Further, the Activity turned out to be 65.94% in [3]; 11.92% in data set [4]; 22.14% in data set [5]; 87.2% in the data set on MCF7 [6]; 1.57% in the data set on MCF7 [7]; 8.55% in the data set with MCF7 [8]. The Activity stood at 45.4% in the data set with MDA-MB-231 [9]; 25.4% in the data set with MDA-MB-231 [10]; 29.36% in the data set on MDA-MB-231 [11]; 94.16% in the data set on MCF7 [12]; 4.93% in the data set with MCF7 [13]; 0.66% with MCF7 [14]. Also, the Activity in the data set on MCF7 [15] is listed as 0.23%; in the data set with MCF7 [16], 16.13%; with MCF7 [17], 23.38%; with MCF7 [18] it was 13.84%; in the data set with Mus musculus [23], “Non-toxic”; in the data set with Mus musculus [24] it was “Non-toxic”. Besides, in the data set on MCF7 [19], the viability is 46.65%.

For `O=[N+]([O-])c1ccccc1S(=O)(=O)N1CC(n2cnc3c(I)nc(Cl)nc32)OCc2ccccc21` (racemic), the IC50 in the data set on MCF7 [1] was 610 nM; in the data set on MDA-MB-231 [2], 256 nM; in [20], 351 nM. The selectivity ratio in [21] is 0.57; in [22], 1.37. The Activity in data set [3] amounted to 66.69%; in data set [4], 11.34%; in data set [5], 21.98%; with MCF7 [6], 84.1%; in the data set on MCF7 [7], 6.38%; in the data set on MCF7 [8], 9.53%. Further, the Activity in the data set with MDA-MB-231 [9] was 40.38%; in the data set with MDA-MB-231 [10] it was 30.3%; in the data set on MDA-MB-231 [11], 28.82%; in the data set on MCF7 [12], 92.22%; in the data set on MCF7 [13], 7.69%; in the data set with MCF7 [14], 0%. The Activity with MCF7 [15] is 0.08%; with MCF7 [16], 8.08%; in the data set on MCF7 [17], 24.27%; in the data set on MCF7 [18], 9.33%. Further, the viability in the data set with MCF7 [19] is recorded as 58.32%.

The record behind these values is ChEMBL document CHEMBL1649390, “New (RS)-benzoxazepin-purines with antitumour activity: The chiral switch from (RS)-2,6-dichloro-9-[1-(p-nitrobenzenesulfonyl)-1,2,3,5-tetrahydro-4,1-benzoxazepin-3-yl]-9H-purine” (Eur J Med Chem, 2011).
